Assays:
[1] = biological target: T1, Receptor-type tyrosine-protein kinase FLT3 (Homo sapiens, UniProt P36888); assay: Inhibition of wild type FLT3 (unknown origin) using Glu/Tyr peptide substrate incubated for 120 mins measured after 40 mins incubation under dark by ADP-glo based luminescence assay
T1 sequence (P36888 whole entry): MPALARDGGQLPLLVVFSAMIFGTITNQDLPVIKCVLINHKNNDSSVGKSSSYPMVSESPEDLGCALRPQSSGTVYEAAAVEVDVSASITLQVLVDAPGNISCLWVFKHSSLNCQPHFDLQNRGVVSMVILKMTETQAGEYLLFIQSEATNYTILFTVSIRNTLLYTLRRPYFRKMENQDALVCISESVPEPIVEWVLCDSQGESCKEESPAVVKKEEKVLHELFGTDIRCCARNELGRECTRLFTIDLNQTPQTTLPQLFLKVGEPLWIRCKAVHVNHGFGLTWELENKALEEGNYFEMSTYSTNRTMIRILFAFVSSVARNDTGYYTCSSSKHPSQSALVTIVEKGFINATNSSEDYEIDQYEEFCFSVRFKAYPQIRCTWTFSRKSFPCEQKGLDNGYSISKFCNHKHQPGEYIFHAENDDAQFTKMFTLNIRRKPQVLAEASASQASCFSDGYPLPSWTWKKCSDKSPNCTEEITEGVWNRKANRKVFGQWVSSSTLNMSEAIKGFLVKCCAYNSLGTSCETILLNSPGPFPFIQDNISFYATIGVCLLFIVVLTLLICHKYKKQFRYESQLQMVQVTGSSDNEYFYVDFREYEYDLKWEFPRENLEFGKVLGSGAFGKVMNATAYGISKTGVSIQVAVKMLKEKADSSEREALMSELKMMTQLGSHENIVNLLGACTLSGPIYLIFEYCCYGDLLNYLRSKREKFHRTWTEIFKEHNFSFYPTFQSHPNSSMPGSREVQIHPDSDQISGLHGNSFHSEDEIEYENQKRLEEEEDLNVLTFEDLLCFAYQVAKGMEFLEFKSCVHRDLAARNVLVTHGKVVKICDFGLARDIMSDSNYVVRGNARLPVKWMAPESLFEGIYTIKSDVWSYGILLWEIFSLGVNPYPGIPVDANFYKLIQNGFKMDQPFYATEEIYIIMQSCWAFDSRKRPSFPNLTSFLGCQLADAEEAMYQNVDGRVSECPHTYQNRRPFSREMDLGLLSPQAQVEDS
Method in brief: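 In-house ADP-Glo assay with poly(Glu,Tyr) 4:1 substrate in 40 mM Tris pH 7.5, 20 mM MgCl2, 50 µM DTT, 0.1 mg/mL BSA. Kinase at 20 nM. ADP-Glo reagent 40 min in the dark, detection reagent 30–40 min, then luminescence. Ki was derived from IC50 by Cheng-Prusoff.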

[2] = biological target: Cyclin-dependent kinase 1/cyclin B1 (Homo sapiens, UniProt P06493); assay: Inhibition of CDK1/cyclin B (unknown origin) using histone 1 protein substrate incubated for 120 mins measured after 40 mins incubation under dark by ADP-glo based luminescence assay; assay type: protein-complex assay
Chain of Cyclin-dependent kinase 1/cyclin B1 (P06493 whole entry): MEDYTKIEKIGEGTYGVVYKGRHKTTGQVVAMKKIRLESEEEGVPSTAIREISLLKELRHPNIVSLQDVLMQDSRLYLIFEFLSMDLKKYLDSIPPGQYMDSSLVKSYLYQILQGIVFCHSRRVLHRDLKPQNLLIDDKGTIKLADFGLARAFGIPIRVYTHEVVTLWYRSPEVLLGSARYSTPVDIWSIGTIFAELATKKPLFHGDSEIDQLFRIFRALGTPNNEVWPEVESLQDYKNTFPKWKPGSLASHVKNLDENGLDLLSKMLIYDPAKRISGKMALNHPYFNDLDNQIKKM
Chain of Cyclin-dependent kinase 1/cyclin B1 (P14635 whole entry, further chain): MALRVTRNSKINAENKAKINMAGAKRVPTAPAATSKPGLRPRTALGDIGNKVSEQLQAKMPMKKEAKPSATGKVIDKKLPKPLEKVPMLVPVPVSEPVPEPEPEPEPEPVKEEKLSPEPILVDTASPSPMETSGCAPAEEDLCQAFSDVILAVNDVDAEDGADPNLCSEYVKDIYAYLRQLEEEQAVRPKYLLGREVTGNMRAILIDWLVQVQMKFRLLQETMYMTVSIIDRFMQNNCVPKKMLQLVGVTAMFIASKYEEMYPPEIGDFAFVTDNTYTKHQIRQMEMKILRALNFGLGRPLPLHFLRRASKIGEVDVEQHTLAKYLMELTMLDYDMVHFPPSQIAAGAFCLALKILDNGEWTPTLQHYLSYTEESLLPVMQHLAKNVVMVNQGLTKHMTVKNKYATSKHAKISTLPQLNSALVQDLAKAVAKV
Method in brief: (§1)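 In-house ADP-Glo assay with 2 mM DMSO stocks. Kinases were CDK1/cyclin B at 1 nM, CDK2/cyclin E1 at 10 nM and CDK7/cyclin H/MAT1 at 40 nM. Substrate was histone 1 for CDK1 and CDK2, and a RNA pol II CTD peptide for CDK7. Compound at 8–10 concentrations, 1:3 serial, final DMSO 0.5%. Reactions ran 60–120 min at room temperature, then ADP-Glo reagent 40 min in the dark, then detection reagent 40 min, read by luminescence. Ki was derived from IC50 by Cheng-Prusoff.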

[3] = biological target: Cyclin-dependent kinase 2/cyclin E1 (Homo sapiens, UniProt P24941); assay: Inhibition of CDK2/cyclin E (unknown origin) using histone 1 protein substrate incubated for 120 mins measured after 40 mins incubation under dark by ADP-glo based luminescence assay; assay type: protein-complex assay; method in brief: as §1
[4] = biological target: CDK7/Cyclin H/MNAT1 (Homo sapiens, UniProt P50613); assay: Inhibition of CDK7/cyclin H/MAT1 (unknown origin) using HYSPTSPSYSPTSPSYSPTSPSKKKK-O substrate incubated for 120 mins measured after 40 mins incubation under dark by ADP-glo based luminescence assay; assay type: protein-complex assay; method in brief: as §1
Chain of CDK7/Cyclin H/MNAT1 (P51946 whole entry): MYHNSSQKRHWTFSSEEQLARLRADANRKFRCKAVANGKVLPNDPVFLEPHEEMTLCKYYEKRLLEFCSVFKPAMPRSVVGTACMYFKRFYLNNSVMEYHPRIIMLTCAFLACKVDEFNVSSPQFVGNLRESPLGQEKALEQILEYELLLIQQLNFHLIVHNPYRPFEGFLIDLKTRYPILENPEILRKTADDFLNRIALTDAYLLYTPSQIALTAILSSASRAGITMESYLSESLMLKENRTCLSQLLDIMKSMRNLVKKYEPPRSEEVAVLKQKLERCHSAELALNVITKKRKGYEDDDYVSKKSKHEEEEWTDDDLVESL
Chain of CDK7/Cyclin H/MNAT1 (P50613 whole entry): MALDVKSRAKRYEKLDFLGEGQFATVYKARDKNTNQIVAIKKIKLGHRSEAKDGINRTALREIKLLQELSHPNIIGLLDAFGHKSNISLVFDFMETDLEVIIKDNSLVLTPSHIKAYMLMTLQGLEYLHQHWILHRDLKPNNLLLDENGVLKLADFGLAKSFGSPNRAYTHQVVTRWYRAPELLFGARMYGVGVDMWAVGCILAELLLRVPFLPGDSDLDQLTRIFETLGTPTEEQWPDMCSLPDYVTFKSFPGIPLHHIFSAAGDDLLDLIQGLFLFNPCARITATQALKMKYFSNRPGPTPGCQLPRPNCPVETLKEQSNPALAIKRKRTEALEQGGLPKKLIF
Chain of CDK7/Cyclin H/MNAT1 (P51948 whole entry, further chain): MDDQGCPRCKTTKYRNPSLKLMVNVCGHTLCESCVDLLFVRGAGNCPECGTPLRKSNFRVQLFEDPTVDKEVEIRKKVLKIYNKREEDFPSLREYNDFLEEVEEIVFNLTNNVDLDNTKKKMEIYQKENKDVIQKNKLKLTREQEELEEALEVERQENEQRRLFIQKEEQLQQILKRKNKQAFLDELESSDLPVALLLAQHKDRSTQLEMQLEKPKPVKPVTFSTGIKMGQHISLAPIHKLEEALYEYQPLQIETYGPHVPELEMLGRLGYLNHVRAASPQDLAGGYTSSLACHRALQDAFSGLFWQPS

[5] = test system: MV4-11; assay: Antiproliferative activity against human MV4-11 cells incubated for 72 hrs by resazurin assay; assay type: functional
Method in brief: (§2)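 Cells seeded and pre-incubated 24 h at 37 °C, 5% CO2, then given a five-fold dilution series of compound (from 10 mM DMSO stock) in medium, in triplicate. Resazurin added after 72 h exposure, 4 h in dark at 37 °C. Fluorescence read at 570/585 nm, normalised to DMSO vehicle. GI50 by non-linear regression; mean ± SD of at least two replicates.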

[6] = biological target: Receptor-type tyrosine-protein kinase FLT3 (Homo sapiens, UniProt P36888, ITD); assay: Inhibition of FLT3 ITD mutant (unknown origin) using Glu/Tyr peptide substrate incubated for 80 mins measured after 40 mins incubation under dark by ADP-glo based luminescence assay
[7] = Inhibition of FLT3 ITD-NPOS mutant (unknown origin) incubated for 120 mins by ADP-glo based luminescence assay; set-up: species or system Homo sapiens
[8] = Inhibition of FLT3 ITD-W51 mutant (unknown origin) incubated for 120 mins by ADP-glo based luminescence assay; set-up: species or system Homo sapiens
[9] = biological target: Receptor-type tyrosine-protein kinase FLT3 (Homo sapiens, UniProt P36888, D835Y); assay: Inhibition of FLT3 D835Y mutant (unknown origin) incubated for 120 mins by ADP-glo based luminescence assay
[10] = Inhibition of FLT3 Y591-V592insVDFREYEYD mutant (unknown origin) incubated for 120 mins by ADP-glo based luminescence assay; set-up: species or system Homo sapiens
[11] = biological target: Receptor-type tyrosine-protein kinase FLT3 (Homo sapiens, UniProt P36888, F594-R595INSR); assay: Inhibition of FLT3 F594_R595insR mutant (unknown origin) incubated for 120 mins by ADP-glo based luminescence assay
[12] = biological target: Receptor-type tyrosine-protein kinase FLT3 (Homo sapiens, UniProt P36888, R595-E596INSEY); assay: Inhibition of FLT3 R595_E596insEY mutant (unknown origin) incubated for 120 mins by ADP-glo based luminescence assay
[13] = test system: MV4-11; assay: Antiproliferative activity against human MV4-11 cells harboring FLT3-ITD mutant assessed as reduction in cell viability after 72 hrs by resazurin assay; assay type: functional; method in brief: as §2
[14] = Antiproliferative activity against human MOLM-13 cells harboring FLT3-ITD mutant assessed as reduction in cell viability after 72 hrs by resazurin assay; assay type: functional; conditions: MOLM-13, 72 h; method in brief: as §2
[15] = test system: NB-4; assay: Antiproliferative activity against human NB-4 cells harboring wild type FLT3 assessed as reduction in cell viability after 72 hrs by resazurin assay; assay type: functional; method in brief: as §2
[16] = test system: THP-1; assay: Antiproliferative activity against human THP-1 cells harboring wild type FLT3 assessed as reduction in cell viability after 72 hrs by resazurin assay; assay type: functional; method in brief: as §2
[17] = test system: Jurkat; assay: Antiproliferative activity against human Jurkat cells harboring FLT3 knockout gene assessed as reduction in cell viability after 72 hrs by resazurin assay; assay type: functional; method in brief: as §2
[18] = test system: K562; assay: Antiproliferative activity against human K562 cells harboring FLT3 knockout gene assessed as reduction in cell viability after 72 hrs by resazurin assay; assay type: functional; method in brief: as §2
[19] = test system: U-937; assay: Antiproliferative activity against human U-937 cells harboring wild type/low FLT3 assessed as reduction in cell viability after 72 hrs by resazurin assay; assay type: functional; method in brief: as §2

Structure (SMILES)	Ki [1] [µM]	Ki [2] [µM]	Ki [3] [µM]	Ki [4] [µM]	GI50 [5] [µM]	Ki [6] [µM]	other results
CC(=O)N1CCCN(c2cccc(Nc3nccc(-c4c[nH]c5cccnc45)n3)c2)CC1	0.15	> 5	> 5	> 5	0.688	0.107	
CC(=O)N1CCN(c2ccc(Nc3nccc(-c4c[nH]c5ncccc45)n3)cc2)CC1	0.0008	0.091	0.049	> 5	< 0.001	0.0001	
CC(=O)N1CCN(c2ccc(Nc3ncc(C#N)c(-c4c[nH]c5ccccc45)n3)cc2)CC1	0.004	4.05	> 5	0.426	0.004	0.0004	
CC(=O)N1CCN(c2ccc(Nc3nccc(-c4nn(C)c5ccccc45)n3)cc2)CC1	0.883	> 5	> 5	> 5	0.181	0.274	
CC(=O)N1CCCN(c2cccc(Nc3nccc(-c4n[nH]c5ccccc45)n3)c2)CC1	0.001	0.727	> 5	> 5	0.018	0.0006	
CC(=O)N1CCN(c2ccc(Nc3ncc(C#N)c(-c4n[nH]c5ccccc45)n3)cc2)CC1	0.021	1.65	> 5	> 5	0.017	0.0002	Ki [7]: < 0.0003 µM; Ki [8]: < 0.0003 µM; Ki [9]: < 0.0003 µM; Ki [10]: < 0.0003 µM; Ki [11]: < 0.0003 µM; Ki [12]: < 0.0003 µM; GI50 [13]: 0.017 µM; GI50 [14]: 0.0004 µM; GI50 [15]: 0.126 µM; GI50 [16]: 3.04 µM; GI50 [17]: > 10 µM; GI50 [18]: 0.185 µM; GI50 [19]: > 10 µM
CN1CCN(c2cccc(Nc3nccc(-c4c[nH]c5ncccc45)n3)c2)CC1	0.004	0.531	0.084	0.142	0.005	0.002	
CC(=O)N1CCN(c2ccc(Nc3ncc(C#N)c(-c4cn(C)c5ccccc45)n3)cc2)CC1	0.037	1.58	1.12	1.62	0.03	0.007	
CC(=O)N1CCCN(c2cccc(Nc3nccc(-c4c[nH]c5ncccc45)n3)c2)CC1	0.0004	0.051	0.031	0.029	0.02	0.0001	
CC(=O)N1CCN(c2ccc(Nc3nccc(-c4cn(C)c5ccccc45)n3)cc2)CC1	0.149	> 5	> 5	> 5	0.252	0.133	
CC(=O)N1CCN(c2ccc(Nc3nccc(-c4cn(S(=O)(=O)c5ccc(C)cc5)c5ccccc45)n3)cc2)CC1	> 5	> 5	> 5	> 5	1.56	0.128	
CCc1nc(C(N)=O)c(Nc2ccc(N3CCC(N4CCN(C)CC4)CC3)c(OC)c2)nc1NC1CCOCC1 [GILTERITINIB]		> 5	1.48	> 5	0.002		
CN1CCN(c2cccc(Nc3nccc(-c4c[nH]c5cccnc45)n3)c2)CC1	0.217	> 5	> 5	> 5	0.405	0.02	
CC(=O)N1CCCN(c2cccc(Nc3nccc(-c4cnc5n(C)cccc4-5)n3)c2)CC1	0.001	1.76	> 5	> 5	0.024	0.0007	
CC(=O)N1CCN(c2ccc(Nc3nccc(-c4n[nH]c5ccccc45)n3)cc2)CC1	> 5	> 5	> 5	> 5	0.346	0.207	
CC(=O)N1CCN(c2ccc(Nc3ncc(C#N)c(-c4c(C)[nH]c5ccccc45)n3)cc2)CC1	0.119	> 5	2.17	0.536	0.39	0.002	
CC(=O)N1CCN(c2ccc(Nc3nccc(-c4c[nH]c5ccccc45)n3)cc2)CC1	0.022	> 5	> 5	> 5	0.033	0.011	
CN1CCN(c2cccc(Nc3nccc(-c4cn(C)c5ncccc45)n3)c2)CC1	0.04	> 5	0.97	> 5	0.024	0.013	
CC(=O)N1CCN(c2ccc(Nc3nccc(-c4c[nH]c5cccnc45)n3)cc2)CC1	0.032	> 5	> 5	> 5	0.42	0.004	
